ChEMBL document CHEMBL1152304, “Alteration of the bis-tetrahydrofuran core stereochemistries in asimicin can affect the cytotoxicity” (J Med Chem, 2008)

Assays:
[1] = tested on: L1210; experiment: Cytotoxicity against mouse L1210 cells at 30 ug by disk diffusion assay; assay type: functional
Outline: (§1)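 15 µL of sample dried overnight on 6.5 mm filter disk. Disk placed near edge of 60 mm dish of cells plated in soft agar, incubated 7-10 days. Zone of inhibition measured from disk edge to start of normal-sized colony formation, disk diameter taken as 200 units. Overly toxic samples diluted 1:4 or 1:10 and retested.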

[2] = tested on: L1210; experiment: Cytotoxicity against mouse L1210 cells at 3 ug by disk diffusion assay; assay type: functional; outline: as §1
[3] = tested on: L1210; experiment: Cytotoxicity against mouse L1210 cells at 0.3 ug by disk diffusion assay; assay type: functional; outline: as §1
[4] = tested on: MC-38; experiment: Cytotoxicity against mouse Colon 38 cells at 30 ug by disk diffusion assay; assay type: functional; outline: as §1
[5] = tested on: MC-38; experiment: Cytotoxicity against mouse Colon 38 cells at 3 ug by disk diffusion assay; assay type: functional; outline: as §1
[6] = tested on: MC-38; experiment: Cytotoxicity against mouse Colon 38 cells at 0.3 ug by disk diffusion assay; assay type: functional; outline: as §1
[7] = tested on: HCT-116; experiment: Cytotoxicity against human HCT116 cells at 30 ug by disk diffusion assay; assay type: functional; outline: as §1
[8] = Cytotoxicity against human H125M cells at 30 ug by disk diffusion assay; assay type: functional; outline: as §1
[9] = tested on: CCRF-CEM; experiment: Cytotoxicity against human CEM cells at 30 ug by disk diffusion assay; assay type: functional; outline: as §1
[10] = Cytotoxicity against human CFU-GM cells at 30 ug by disk diffusion assay; assay type: functional; outline: as §1
[11] = Cytotoxicity against human CFU-GM cells at 3 ug by disk diffusion assay; assay type: functional; outline: as §1
[12] = Cytotoxicity against human CFU-GM cells at 0.3 ug by disk diffusion assay; assay type: functional; outline: as §1
[13] = Inhibition of bovine heart mitochondrial complex1 activity; set-up: species or system Bos taurus
Outline: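 Bovine heart submitochondrial particles, 15 µg/mL, in 0.25 M sucrose, 1 mM MgCl2, 50 mM phosphate pH 7.5. Inhibitor added at various concentrations and equilibrated 5 min. Reaction started with 150 µM NADH and followed spectrophotometrically at 340 nm. IC50 derived.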

[14] = tested on: L1210; experiment: Cytotoxicity against mouse L1210 cells at 60 ug by disk diffusion assay; assay type: functional; outline: as §1
[15] = tested on: L1210; experiment: Cytotoxicity against mouse L1210 cells at 15 ug by disk diffusion assay; assay type: functional; outline: as §1
[16] = tested on: L1210; experiment: Cytotoxicity against mouse L1210 cells at 3.75 ug by disk diffusion assay; assay type: functional; outline: as §1
[17] = tested on: MC-38; experiment: Cytotoxicity against mouse Colon 38 cells at 15 ug by disk diffusion assay; assay type: functional; outline: as §1
[18] = tested on: MC-38; experiment: Cytotoxicity against mouse Colon 38 cells at 3.75 ug by disk diffusion assay; assay type: functional; outline: as §1
[19] = tested on: HCT-116; experiment: Cytotoxicity against human HCT116 cells at 60 ug by disk diffusion assay; assay type: functional; outline: as §1
[20] = Cytotoxicity against human H125M cells at 60 ug by disk diffusion assay; assay type: functional; outline: as §1
[21] = tested on: CCRF-CEM; experiment: Cytotoxicity against human CEM cells at 60 ug by disk diffusion assay; assay type: functional; outline: as §1
[22] = Cytotoxicity against human CFU-GM cells at 60 ug by disk diffusion assay; assay type: functional; outline: as §1
[23] = Cytotoxicity against human CFU-GM cells at 15 ug by disk diffusion assay; assay type: functional; outline: as §1
[24] = Cytotoxicity against human CFU-GM cells at 3.75 ug by disk diffusion assay; assay type: functional; outline: as §1
[25] = tested on: MC-38; experiment: Cytotoxicity against mouse Colon 38 cells at 60 ug by disk diffusion assay; assay type: functional; outline: as §1
[26] = tested on: HCT-116; experiment: Cytotoxicity against human HCT116 cells; assay type: functional, cell-based
[27] = tested on: HCT-116; experiment: Cytotoxicity against human HCT116 cells assessed as surviving fraction at 0.001 ug/ml after 24 hrs; assay type: functional
Outline: (§2)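 HCT-116 cells exposed to drug at 0.001-10 µg/mL for 2 h, 24 h or continuously (168 h). Surviving clonogenic cells counted. 90% kill (S10) used as comparison point.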

[28] = tested on: HCT-116; experiment: Cytotoxicity against human HCT116 cells assessed as surviving fraction at 0.01 ug/ml after 24 hrs; assay type: functional; outline: as §2
[29] = tested on: HCT-116; experiment: Cytotoxicity against human HCT116 cells assessed as surviving fraction at 0.1 ug/ml after 24 hrs; assay type: functional; outline: as §2
[30] = tested on: HCT-116; experiment: Cytotoxicity against human HCT116 cells assessed as surviving fraction at 0.0001 ug/ml after 168 hrs; assay type: functional
[31] = tested on: HCT-116; experiment: Cytotoxicity against human HCT116 cells assessed as surviving fraction at 0.001 ug/ml after 168 hrs; assay type: functional; outline: as §2
[32] = tested on: HCT-116; experiment: Cytotoxicity against human HCT116 cells assessed as surviving fraction at 0.01 ug/ml after 168 hrs; assay type: functional; outline: as §2
[33] = tested on: HCT-116; experiment: Cytotoxicity against human HCT116 cells assessed as surviving fraction at 0.1 ug/ml after 168 hrs; assay type: functional; outline: as §2
[34] = tested on: L1210; experiment: Cytotoxicity against mouse L1210 cells at 0.94 ug by disk diffusion assay; assay type: functional; outline: as §1
[35] = tested on: MC-38; experiment: Cytotoxicity against mouse Colon 38 cells at 0.94 ug by disk diffusion assay; assay type: functional; outline: as §1
[36] = tested on: HCT-116; experiment: Cytotoxicity against human HCT116 cells at 15 ug by disk diffusion assay; assay type: functional; outline: as §1
[37] = Cytotoxicity against human H125M cells at 15 ug by disk diffusion assay; assay type: functional; outline: as §1
[38] = tested on: CCRF-CEM; experiment: Cytotoxicity against human CEM cells at 15 ug by disk diffusion assay; assay type: functional; outline: as §1
[39] = Cytotoxicity against human CFU-GM cells at 0.94 ug by disk diffusion assay; assay type: functional; outline: as §1
[40] = tested on: HCT-116; experiment: Cytotoxicity against human HCT116 cells assessed as surviving fraction at 1 ug/ml after 2 hrs; assay type: functional; outline: as §2
[41] = tested on: HCT-116; experiment: Cytotoxicity against human HCT116 cells assessed as surviving fraction at 10 ug/ml after 2 hrs; assay type: functional; outline: as §2
[42] = tested on: HCT-116; experiment: Cytotoxicity against human HCT116 cells assessed as surviving fraction at 1 ug/ml after 24 hrs; assay type: functional; outline: as §2
[43] = tested on: HCT-116; experiment: Cytotoxicity against human HCT116 cells assessed as surviving fraction at 10 ug/ml after 24 hrs; assay type: functional; outline: as §2
[44] = tested on: HCT-116; experiment: Cytotoxicity against human HCT116 cells assessed as surviving fraction at 1 ug/ml after 168 hrs; assay type: functional; outline: as §2
[45] = tested on: HCT-116; experiment: Cytotoxicity against human HCT116 cells assessed as surviving fraction at 10 ug/ml after 168 hrs; assay type: functional; outline: as §2
[46] = tested on: HCT-116; experiment: Cytotoxicity against human HCT116 cells assessed as surviving fraction at 0.0001 ug/ml after 2 hrs; assay type: functional
[47] = tested on: HCT-116; experiment: Cytotoxicity against human HCT116 cells assessed as surviving fraction at 0.001 ug/ml after 2 hrs; assay type: functional; outline: as §2
[48] = tested on: HCT-116; experiment: Cytotoxicity against human HCT116 cells assessed as surviving fraction at 0.01 ug/ml after 2 hrs; assay type: functional; outline: as §2
[49] = tested on: HCT-116; experiment: Cytotoxicity against human HCT116 cells assessed as surviving fraction at 0.1 ug/ml after 2 hrs; assay type: functional; outline: as §2
[50] = tested on: HCT-116; experiment: Cytotoxicity against human HCT116 cells assessed as surviving fraction at 0.0001 ug/ml after 24 hrs; assay type: functional

SMILES: CCCCCCCCCC[C@@H](O)[C@@H]1CC[C@@H]([C@@H]2CC[C@H]([C@H](O)CCCCCCCCCC[C@@H](O)CC3=C[C@H](C)OC3=O)O2)O1
- inhibition zone (IZ) [1]: 250 Zone units
- inhibition zone (IZ) [2]: 150 Zone units
- inhibition zone (IZ) [3]: 50 Zone units
- inhibition zone (IZ) [4]: 750 Zone units
- inhibition zone (IZ) [5]: 750 Zone units
- inhibition zone (IZ) [6]: 500 Zone units
- inhibition zone (IZ) [7]: 600 Zone units
- inhibition zone (IZ) [8]: 600 Zone units
- inhibition zone (IZ) [9]: 200 Zone units
- inhibition zone (IZ) [10]: 650 Zone units
- inhibition zone (IZ) [11]: 550 Zone units
- inhibition zone (IZ) [12]: 500 Zone units
- IC50 [13]: 3 nM

SMILES: CCCCCCCCCC[C@@H](O)[C@H]1CC[C@@H]([C@@H]2CC[C@H]([C@@H](O)CCCCCCCCCC[C@@H](O)CC3=C[C@H](C)OC3=O)O2)O1
- inhibition zone (IZ) [14]: 200 Zone units
- inhibition zone (IZ) [15]: 300 Zone units
- inhibition zone (IZ) [16]: 150 Zone units
- inhibition zone (IZ) [17]: 800 Zone units
- inhibition zone (IZ) [18]: 650 Zone units
- inhibition zone (IZ) [19]: 550 Zone units
- inhibition zone (IZ) [20]: 500 Zone units
- inhibition zone (IZ) [21]: 150 Zone units
- inhibition zone (IZ) [22]: 350 Zone units
- inhibition zone (IZ) [23]: 250 Zone units
- inhibition zone (IZ) [24]: 100 Zone units
- inhibition zone (IZ) [25]: 600 Zone units
- IC50 [13]: 2.5 nM
- IC50 [26]: 5.6 nM

SMILES: CCCCCCCCCC[C@@H](O)[C@H]1CC[C@H]([C@H]2CC[C@H]([C@@H](O)CCCCCCCCCC[C@@H](O)CC3=C[C@H](C)OC3=O)O2)O1
- inhibition zone (IZ) [14]: 400 Zone units
- inhibition zone (IZ) [15]: 400 Zone units
- inhibition zone (IZ) [16]: 50 Zone units
- inhibition zone (IZ) [17]: 750 Zone units
- inhibition zone (IZ) [18]: 650 Zone units
- inhibition zone (IZ) [19]: 600 Zone units
- inhibition zone (IZ) [20]: 250 Zone units
- inhibition zone (IZ) [21]: 100 Zone units
- inhibition zone (IZ) [22]: 600 Zone units
- inhibition zone (IZ) [23]: 100 Zone units
- inhibition zone (IZ) [24]: 0 Zone units
- inhibition zone (IZ) [25]: 800 Zone units
- IC50 [13]: 3.3 nM
- IC50 [26]: 27 nM

SMILES: CCCCCCCCCCC(O)C1CCC(C2CCC(C(O)CCCCCCCC[C@H](O)CC3=C[C@@H](C)OC3=O)O2)O1 (stereo partly specified) [ASIMICIN]
- Activity [27]: 0.88
- Activity [28]: 0.73
- Activity [29]: 0.54
- Activity [30]: 0.66
- Activity [31]: 0.001
- Activity [32]: 0.001
- Activity [33]: 0.001
- inhibition zone (IZ) [14]: 600 Zone units
- inhibition zone (IZ) [15]: 200 Zone units
- inhibition zone (IZ) [16]: 400 Zone units
- inhibition zone (IZ) [34]: 150 Zone units
- inhibition zone (IZ) [17]: 900 Zone units
- inhibition zone (IZ) [18]: 950 Zone units
- inhibition zone (IZ) [35]: 650 Zone units
- inhibition zone (IZ) [36]: 600 Zone units
- inhibition zone (IZ) [37]: 300 Zone units
- inhibition zone (IZ) [38]: 200 Zone units
- inhibition zone (IZ) [22]: 600 Zone units
- inhibition zone (IZ) [23]: 300 Zone units
- inhibition zone (IZ) [24]: 500 Zone units
- inhibition zone (IZ) [39]: 0 Zone units
- Activity [40]: 0.8
- Activity [41]: 0.66
- Activity [42]: 0.48
- Activity [43]: 0.12
- Activity [44]: 0.001
- Activity [45]: 0.001
- inhibition zone (IZ) [25]: 800 Zone units
- IC50 [13]: 1.2 nM
- IC50 [26]: 0.51 nM
- Activity [46]: 0.97
- Activity [47]: 0.94
- Activity [48]: 0.8
- Activity [49]: 0.98
- Activity [50]: 1
